Assay results: ChEMBL document CHEMBL3232959, “Design, synthesis and biological evaluation of small-azo-dyes as potent Vesicular Glutamate Transporters inhibitors” (Eur J Med Chem, 2014)
Calls of active or inactive are those of the source. The rule behind the calls is not given here.

What was measured:
Rattus norvegicus [1] = species on record: Rattus norvegicus; experiment: Inhibition of rat brain VGLUT assessed as inhibition of [3H]glutamate uptake into vesicles at 20 uM after 10 mins by scintillation spectrophotometry
Summary of the method: (§1)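 Crude rat synaptic vesicles were incubated at 37 °C in 10 mM HEPES-KOH pH 7.4 with 4 mM MgSO4, 4 mM KCl, 1 mM L-aspartate and test compound in DMSO. Uptake was started with ATP/Glu containing [3H]Glu and run for 10 min. It was stopped with ice-cold buffer, GF/C filtered, washed 4 times and counted by scintillation. Blanks without ATP or with CCCP/Trypan Blue were subtracted to give ATP-dependent uptake. At least triplicate.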

[2] = Inhibition of rat brain VGLUT assessed as inhibition of [3H]glutamate uptake into vesicles after 10 mins by scintillation spectrophotometry; summary of the method: as §1
[3] = target: Synaptic vesicular amine transporter VMAT2 (Rattus norvegicus) (UniProt Q01827); experiment: Inhibition of rat vesicular monoamine transporter 2 assessed as inhibition of dopamine uptake at 200 uM
[4] = Competitive inhibition of rat brain VGLUT assessed as inhibition of [3H]glutamate uptake into vesicles after 10 mins by scintillation spectrophotometry
Summary of the method: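 Crude rat synaptic vesicles (50 µg aliquots) incubated in 10 mM HEPES-KOH pH 7.4, sucrose, 4 mM MgSO4, 4 mM KCl, L-aspartate. Uptake started with ATP plus Glu and [3H]Glu, 10 min at 37 °C. Compounds added from DMSO, final 0.20 nM upward. Ice-cold buffer stop, GF/C filtration, four washes, scintillation counting. Uptake without ATP or with CCCP/Trypan Blue subtracted; at least triplicate.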

Homo sapiens [5] = species on record: Homo sapiens; experiment: Agonist activity at mGluR (unknown origin) at 200 uM by cell-based assay
Homo sapiens [6] = species on record: Homo sapiens; experiment: Antagonist activity at mGluR (unknown origin) at 200 uM by cell-based assay
Rattus norvegicus [7] = species on record: Rattus norvegicus; experiment: Inhibition of rat brain VGLUT assessed as inhibition of [3H]glutamate uptake into vesicles at 250 uM after 10 mins by scintillation spectrophotometry

Compound	inhibition (Rattus norvegicus [1])	IC50 [2] [µM]	inhibition [3]	further results
Nc1cc(S(=O)(=O)O)cc2c1C(=O)/C(=N\Nc1ccc(C(=O)O)cc1C(F)(F)F)C(S(=O)(=O)O)=C2	76%	6.8	inactive	
Cc1cc(C(=O)O)cc(C)c1N/N=C1\C(=O)c2c(N)cc(S(=O)(=O)O)cc2C=C1S(=O)(=O)O	5%		inactive	
Nc1cc(S(=O)(=O)O)cc2c1C(=O)/C(=N\Nc1c(O)c(F)c(C(=O)O)c(F)c1F)C(S(=O)(=O)O)=C2	18%		inactive	
Nc1cc(S(=O)(=O)O)cc2c1C(=O)/C(=N\Nc1ccc(I)cc1F)C(S(=O)(=O)O)=C2	46%		inactive	
Nc1cc(S(=O)(=O)O)cc2c1C(=O)/C(=N\Nc1ccc(C(=O)O)cc1Cl)C(S(=O)(=O)O)=C2	55%		inactive	
Cc1cc(-c2ccc(/N=N/c3c(S(=O)(=O)O)cc4cc(S(=O)(=O)O)cc(N)c4c3O)c(C)c2)ccc1/N=N/c1c(S(=O)(=O)O)cc2cc(S(=O)(=O)O)cc(N)c2c1O [TRYPAN BLUE]		0.05		IC50 [4]: 0.1 µM
Nc1cc(S(=O)(=O)O)cc2c1C(=O)/C(=N\Nc1ccc(Br)cc1)C(S(=O)(=O)O)=C2	33%		inactive	
Cc1cc(-c2ccc(/N=N/c3ccc4c(S(=O)(=O)O)cc(S(=O)(=O)O)c(N)c4c3O)c(C)c2)ccc1/N=N/c1ccc2c(S(=O)(=O)O)cc(S(=O)(=O)O)c(N)c2c1O [EVANS BLUE]		0.087		
Cc1cc(C(=O)O)ccc1N/N=C1\C(=O)c2c(N)cc(S(=O)(=O)O)cc2C=C1S(=O)(=O)O	15%		inactive	
Nc1ccc(-c2ccc(N/N=C3\C(=O)c4c(N)cc(S(=O)(=O)O)cc4C=C3S(=O)(=O)O)c(C(F)(F)F)c2)cc1C(F)(F)F	98%	1.8	inactive	
O=C(O)c1cc(C(=O)O)c2cc(/C=C/c3ccccc3)ccc2n1		40		
COc1cc(Br)ccc1N/N=C1\C(=O)c2c(N)cc(S(=O)(=O)O)cc2C=C1S(=O)(=O)O	42%	> 20	inactive	
O=C1C(S(=O)(=O)O)=Cc2cc(S(=O)(=O)O)ccc2/C1=N/Nc1ccc(I)cc1Cl	inactive			
Cc1cc(I)ccc1N/N=C1\C(=O)c2c(N)cc(S(=O)(=O)O)cc2C=C1S(=O)(=O)O	83%	2.1	inactive	Activity (Homo sapiens [5]): inactive; Activity (Homo sapiens [6]): inactive
Nc1ccc(-c2ccc(N/N=C3\C(=O)c4c(N)cc(S(=O)(=O)O)cc4C=C3S(=O)(=O)O)c(Cl)c2)cc1Cl	88%	1.6	inactive	Activity (Homo sapiens [5]): inactive; Activity (Homo sapiens [6]): inactive
Nc1cc(S(=O)(=O)O)cc2c1C(=O)/C(=N\Nc1ccc(C(=O)O)cc1F)C(S(=O)(=O)O)=C2	18%		inactive	
N=c1ccc2c(=O)/c(=N\Nc3ccc(I)cc3Cl)c(S(=O)(=O)O)cc=2/c1=N/Nc1ccc(I)cc1Cl	inactive			

Compound	inhibition (Rattus norvegicus [1])	IC50 [2] [µM]	inhibition [3]	further results
Nc1cc(S(=O)(=O)O)cc2c1C(=O)/C(=N\Nc1ccc(C(=O)O)cc1)C(S(=O)(=O)O)=C2	15%		inactive	
Nc1cc(S(=O)(=O)O)cc2c1C(=O)/C(=N\Nc1c(F)c(F)c(-c3c(F)c(F)c(N)c(F)c3F)c(F)c1F)C(S(=O)(=O)O)=C2	96%	3.3	inactive	
O=C(O)c1cc(C(=O)O)c2cc(/N=N/c3ccc(-c4ccccc4)cc3)ccc2n1		288		
Cc1cc(Br)cc(C)c1N/N=C1\C(=O)c2c(N)cc(S(=O)(=O)O)cc2C=C1S(=O)(=O)O	77%	2.1	inactive	
COc1cc(C(=O)O)ccc1N/N=C1\C(=O)c2c(N)cc(S(=O)(=O)O)cc2C=C1S(=O)(=O)O	25%		inactive	
Nc1cc(S(=O)(=O)O)cc2c1C(=O)/C(=N\Nc1ccc(I)cc1C(F)(F)F)C(S(=O)(=O)O)=C2	83%	5.8	inactive	
Nc1cc(S(=O)(=O)O)cc2c1C(=O)/C(=N\Nc1c(O)c(F)c(Br)c(F)c1F)C(S(=O)(=O)O)=C2	39%		inactive	
Nc1cc(S(=O)(=O)O)cc2cc(S(=O)(=O)O)cc(O)c12	inactive			
Nc1ccc(-c2ccc(N/N=C3\C(=O)c4c(N)cc(S(=O)(=O)O)cc4C=C3S(=O)(=O)O)cc2)cc1	25%		inactive	
O=C(O)c1cc(C(=O)O)c2ccccc2n1				inhibition (Rattus norvegicus [7]): inactive
Nc1ccc(-c2ccc(N/N=C3\C(=O)c4c(N)cc(S(=O)(=O)O)cc4C=C3S(=O)(=O)O)c(F)c2)cc1F	74%	4.8	inactive	
Nc1cc(S(=O)(=O)O)cc2c1C(=O)/C(=N\Nc1ccc(I)cc1Cl)C(S(=O)(=O)O)=C2	45%		inactive	
COc1cc(-c2ccc(/N=N/c3ccc4c(S(=O)(=O)O)cc(S(=O)(=O)O)c(N)c4c3O)c(OC)c2)ccc1/N=N/c1ccc2c(S(=O)(=O)O)cc(S(=O)(=O)O)c(N)c2c1O [CHICAGO SKY BLUE]		3		
O=C1/C(=N\Nc2ccc(I)cc2Cl)C(S(=O)(=O)O)=Cc2cc(S(=O)(=O)O)ccc21	inactive			
Cc1cc(-c2ccc(N/N=C3\C(=O)c4c(N)cc(S(=O)(=O)O)cc4C=C3S(=O)(=O)O)c(C)c2)ccc1N	52%		inactive	
O=C(O)c1cc(C(=O)O)c2cccc(O)c2n1		286		
